The source of these data is ChEMBL document CHEMBL4177551, “Bioactive Triterpenoids from the Twigs of Chaenomeles sinensis” (J Nat Prod, 2017).

Series [1] has as its system BV-2. The experiment in a line: Anti-inflammatory in mouse BV2 cells assessed as inhibition of LPS-induced nitric oxide production pre-incubated before LPS challenge for 24 hrs by Griess reagent based assay. The series is classed as functional, cell-based. In short, it runs like this: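 BV2 microglia seeded at 4 × 10^4 cells/well, treated with or without graded compound concentrations, then stimulated with LPS (100 ng/mL) for 24 h. Nitrite in the medium was measured with Griess reagent (0.1% N-1-naphthylethylenediamine dihydrochloride, 1% sulfanilamide, 5% phosphoric acid), 1:1 with supernatant for 10 min, A570. Quantified against a sodium nitrite standard. IC50 = concentration giving 50% inhibition of NO production.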

A short description of series [2]: Cytotoxicity in mouse BV2 cells assessed as cell viability at 20 uM incubated for 24 hrs by MTT assay relative to untreated control. The series is classed as cell-based, BV-2. The following applies: read-out: Activity. The essentials:
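BV2 cells in the LPS-stimulated NO assay (LPS 100 ng/mL, 24 h) were exposed to 20 μM compound. Viability was read by MTT assay and expressed as percent. Mean ± SD of three independent experiments.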

Series [3] deals with A549. The experiment in a line: Cytotoxicity against human A549 cells assessed as inhibition of cell growth by SRB assay. The format is functional, cell-based. In short, it runs like this:
(§1)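 Human tumour lines A549, SK-OV-3, SK-MEL-2 and HCT15 (from ATCC) were tested by sulforhodamine B assay. IC50 is the concentration giving 50% inhibition of cell growth. Cisplatin served as positive control.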
In general terms: In SRB staining, fixed cells bind dye roughly in proportion to their protein.

Series [4] deals with SK-OV-3. The experiment in a line: Cytotoxicity against human SKOV3 cells assessed as inhibition of cell growth by SRB assay. The series is classed as functional, cell-based. The essentials:
as §1

Series [5] concerns SK-MEL-2. The experiment in a line: Cytotoxicity against human SK-MEL-2 cells assessed as inhibition of cell growth by SRB assay. The format is functional, cell-based. The essentials:
as §1

In series [6] the test system is HCT-15. The experiment in a line: Cytotoxicity against human HCT15 cells assessed as inhibition of cell growth by SRB assay. The format is functional, cell-based. In short, it runs like this: as §1
The test system of series [7] is C6. The series can be described thus: Neuroprotective activity in rat C6 cells assessed as induction of nerve growth factor secretion at 20 uM incubated for 24 hrs by ELISA method relative to untreated control. The series is classed as functional. In short, it runs like this:
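C6 glioma cells seeded at 1 × 10^5 cells/well and cultured 24 h. They were then switched to serum-free DMEM with compound at 20 μM for a further 24 h. NGF secreted into the conditioned medium was quantified by ELISA and expressed as percent of untreated control (100%). Mean ± SD of three independent experiments.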
Background: In an ELISA, binding on a coated surface is turned into a signal by an enzyme label.

The nature of series [8]: Cytotoxicity in rat C6 cells assessed as cell viability at 20 uM incubated for 24 hrs by MTT assay relative to untreated control. The following applies: read-out: Activity. The series is classed as cell-based. The essentials:
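C6 glioma cells were seeded at 1 × 10^5 cells/well. After 24 h, medium was switched to serum-free DMEM and compounds were added at 20 μM for 24 h. Viability was read by MTT and expressed as % of untreated cells. Values are means ± SD of three independent experiments.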

By IC50 is commonly meant the midpoint of a concentration-inhibition curve. As to `CNC(=N)NCCC[C@H](N)C(=O)O` [TILARGININE], the IC50 in series [1] was found to be 21.8 µM. Also, in series [2], the viability at 24 h, 20 µM is 114%.
Consider `C=C(C)[C@@H]1CC[C@]2(C(=O)O)CC[C@]3(C)[C@H](CC[C@@H]4[C@@]5(C)CC[C@H](OC(=O)/C=C\c6ccc(O)c(O)c6)C(C)(C)[C@@H]5CC[C@]43C)[C@@H]12`, for which the IC50 was found to be 0.9 µM in series [3]; 7.5 µM in series [4]; 6.7 µM in series [5]; 3.8 µM in series [6]; 13.4 µM in series [1]. Further, the viability at 24 h, 20 µM in series [2] came to 35.3%.
Consider `C=C(C)[C@@H]1CC[C@]2(C(=O)O)CC[C@]3(C)[C@H](CC[C@@H]4[C@@]5(C)C[C@@H](O)[C@H](O)C(C)(C)[C@@H]5CC[C@]43C)[C@@H]12` [ALPHITOLIC ACID], for which, in series [1], the IC50 was 14.5 µM. For the same molecule, in series [2], the viability at 24 h, 20 µM came to 71%.
For the molecule `CCCCC/C=C/C(=O)CCc1ccc(O)c(OC)c1` [SHOGAOL], in series [7], the Activity was 168.6%. In series [8], the viability at 24 h, 20 µM stood at 126%.
As to `COc1cc(/C=C\C(=O)O[C@H]2[C@H](O)C[C@]3(C)[C@H]4CC=C5[C@H]6[C@](C(=O)O)(CC[C@@H](C)[C@@]6(C)O)CC[C@@]5(C)[C@]4(C)CC[C@H]3C2(C)C)ccc1O`, in series [1], the half-inhibitory concentration (IC50) came out at 37.1 µM. Moreover, the viability at 24 h, 20 µM in series [2] was determined as 111%.
In the case of `C=C(C)[C@@H]1CC[C@]2(C(=O)O)CC[C@]3(C)[C@H](CC[C@@H]4[C@@]5(C)CC[C@H](OC(=O)/C=C/c6ccc(O)c(O)c6)C(C)(C)[C@@H]5CC[C@]43C)[C@@H]12`, the IC50 in series [3] is 9.9 µM; in series [4], above 10 µM; in series [5], above 10 µM; in series [6], above 10 µM. Further, the Activity in series [7] amounted to 355.7%. Besides, the viability at 24 h, 20 µM in series [8] came to 95%.
In the case of `C=C(C)[C@@H]1CC[C@]2(CO)CC[C@]3(C)[C@H](CC[C@@H]4[C@@]5(C)CC[C@H](OC(=O)/C=C\c6ccc(O)c(O)c6)C(C)(C)[C@@H]5CC[C@]43C)[C@@H]12`, the half-maximal inhibitory concentration (IC50) in series [3] was above 10 µM; in series [4], 8.4 µM; in series [5], 2 µM; in series [6], above 10 µM.
As to `C[C@H]1[C@H](C)CC[C@]2(C(=O)O)CC[C@]3(C)C(=CC[C@@H]4[C@@]5(C)C[C@@H](O)[C@H](O)C(C)(C)[C@@H]5CC[C@]43C)[C@H]12` [COROSOLIC ACID], in series [1], the IC50 was found to be 47.1 µM. In addition, in series [2], the viability at 24 h, 20 µM came to 100%.
In the case of `CC1(C)CC[C@]2(C(=O)O)CC[C@]3(C)C(=CC[C@@H]4[C@@]5(C)C[C@@H](O)[C@@H](O)C(C)(C)[C@@H]5CC[C@]43C)[C@@H]2C1`, the IC50 in series [1] is 21.6 µM. The viability at 24 h, 20 µM in series [2] is 87%.
For the molecule `C[C@@H]1CC[C@]2(C(=O)O)CC[C@]3(C)C(=CC[C@@H]4[C@@]5(C)C[C@@H](O)[C@H](O)C(C)(C)[C@@H]5CC[C@]43C)[C@@H]2[C@]1(C)O` [TOMENTIC ACID], the Activity in series [7] was 167.4%. The viability at 24 h, 20 µM in series [8] came to 100%.
Consider `C=C(C)[C@@H]1CC[C@]2(C(=O)O)CC[C@]3(C)[C@H](CC[C@@H]4[C@@]5(C)CC[C@H](O)C(C)(C)[C@@H]5CC[C@]43C)[C@@H]12` [BETULINIC ACID], for which the IC50 in series [3] is 3.1 µM; in series [4], above 10 µM; in series [5], above 10 µM; in series [6], 8.7 µM; in series [1] it was 4.5 µM. Also, the Activity in series [7] was 177.6%. Further, the viability at 24 h, 20 µM in series [8] was 77.3%; in series [2], 59.6%.
Turning to `CC1(C)CC[C@]2(C(=O)O)CC[C@]3(C)C(=CC[C@@H]4[C@@]5(C)C[C@@H](O)[C@H](O)C(C)(C)[C@@H]5CC[C@]43C)[C@@H]2C1` [MASLINIC ACID], the IC50 in series [1] turned out to be 17.8 µM. Also, in series [2], the viability at 24 h, 20 µM came out at 30.4%.
For the molecule `C=C(C)[C@@H]1CC[C@]2(CO)CC[C@]3(C)[C@H](CC[C@@H]4[C@@]5(C)CC[C@H](OC(=O)/C=C/c6ccc(O)c(O)c6)C(C)(C)[C@@H]5CC[C@]43C)[C@@H]12`, the IC50 in series [3] is above 10 µM; in series [4] it was 9 µM; in series [5], 2.9 µM; in series [6], above 10 µM.
As for `C=C(C)[C@@H]1CC[C@]2(CO)CC[C@]3(C)[C@H](CC[C@@H]4[C@@]5(C)CC[C@H](O)[C@](C)(CO)[C@@H]5CC[C@]43C)[C@@H]12` [ILEKUDINOL C], the IC50 in series [3] is 5.1 µM; in series [4], above 10 µM; in series [5], above 10 µM; in series [6], above 10 µM; in series [1] it was 25.5 µM. Moreover, the viability at 24 h, 20 µM in series [2] was 88%.
